Test results published in ChEMBL document CHEMBL3351743, “Chemopreventive effects of (-)-hinokinin against 1,2-dimethylhydrazine-induced genotoxicity and preneoplastic lesions in rat colon” (J Nat Prod, 2014).
The source made the active and inactive calls. No cut-off for these calls is given here.

How the values were obtained:
Rattus norvegicus [1] = test: Antigenotoxic activity in Wistar rat peripheral blood assessed as reduction in DMH-induced increase in nucleoids at 40 mg/kg, po administered daily for 7 days; format: functional; set-up: scale not given: the % may be the effect or the level left
How it was run: (§1)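 Male Wistar rats, six per group. Compound in water/Tween 80 (97:3) given by daily gavage for 7 days. DMH 40 mg/kg sc given 4 h before sampling on day 7. Cells used only at ≥80% viability. Scoring: 100 nucleoids per animal visually classed 0–3 by tail length relative to head diameter. % reduction = (DMH − treated)/(DMH − negative control) × 100, based on damaged cells.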

Rattus norvegicus [2] = test: Anticarcinogenic activity in Wistar rat colon assessed as reduction in frequency of DMH-induced aberrant crypt foci in distal segment at 10 to 40 mg/kg, po administered five times per week for 4 weeks; format: functional, organism-based
How it was run: (§2)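 Male Wistar rats (~120 g, 4−5 weeks old, 1 week acclimation), six per group. Compound in water/Tween 80 (97:3) given by gavage five times weekly for 4 weeks. DMH dissolved in EDTA solution, 160 mg/kg total given as four sc injections of 40 mg/kg, twice weekly over the first 2 weeks. Colons formalin-fixed 24 h, stained with 0.02% methylene blue; 50 fields per segment at 100×; ACF counted, mean ± SD, ANOVA/Tukey.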

Rattus norvegicus [3] = test: Antigenotoxic activity in Wistar rat peripheral blood assessed as reduction in DMH-induced increase in nucleoids at 10 mg/kg, po administered daily for 7 days; format: functional; set-up: scale not given: the % may be the effect or the level left; how it was run: as §1
Rattus norvegicus [4] = test: Antigenotoxic activity in Wistar rat peripheral blood assessed as reduction in DMH-induced increase in nucleoids at 20 mg/kg, po administered daily for 7 days; format: functional; set-up: scale not given: the % may be the effect or the level left; how it was run: as §1
Rattus norvegicus [5] = test: Toxicity in Wistar rat assessed as change in water intake at 40 mg/kg, po administered five times per week for 4 weeks; format: organism-based; set-up: dose 40 mg/kg, route oral; conditions: in vivo, 672 h
How it was run: (§3)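 Male Wistar rats, six per group, dosed by gavage in water/Tween 80 (97:3) five times weekly for 4 weeks, with or without DMH (four sc injections of 40 mg/kg in the first 2 weeks). Body weight and water intake recorded daily; mean ± SD.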

Rattus norvegicus [6] = test: Anticarcinogenic activity in Wistar rat colon assessed as reduction in frequency of DMH-induced aberrant crypt foci in proximal segment at 10 to 40 mg/kg, po administered five times per week for 4 weeks; format: functional, organism-based; how it was run: as §2
Rattus norvegicus [7] = test: Toxicity in Wistar rat assessed as body weight gain at 40 mg/kg, po administered five times per week for 4 weeks; format: organism-based; set-up: dose 40 mg/kg, route oral; conditions: in vivo, 672 h; how it was run: as §3
Rattus norvegicus [8] = test: Toxicity in Wistar rat assessed as body weight gain at 10 to 40 mg/kg, po administered daily for 7 days; format: organism-based; set-up: dose 10-40 mg/kg, route oral; conditions: in vivo, 168 h
How it was run: (§4)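 Male Wistar rats, six per group, compound dosed by gavage in water/Tween 80 (97:3) daily for 7 days, with or without DMH 40 mg/kg sc. Body weight and water intake recorded daily; mean ± SD.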

Rattus norvegicus [9] = test: Toxicity in Wistar rat assessed as change in water intake at 10 to 40 mg/kg, po administered daily for 7 days; format: organism-based; set-up: dose 10-40 mg/kg, route oral; conditions: in vivo, 168 h; how it was run: as §4
Rattus norvegicus [10] = test: Anticarcinogenic activity in Wistar rat colon assessed as reduction in frequency of DMH-induced aberrant crypt foci in middle segment at 10 to 40 mg/kg, po administered five times per week for 4 weeks; format: functional, organism-based; how it was run: as §2

O=C1OC[C@H](Cc2ccc3c(c2)OCO3)[C@H]1Cc1ccc2c(c1)OCO2 [HINOKININ]
Activity (Rattus norvegicus [1]): 54.7% | Activity (Rattus norvegicus [2]): Active | Activity (Rattus norvegicus [3]): 43.2% | Activity (Rattus norvegicus [4]): 50.4% | Activity (Rattus norvegicus [5]): Non-toxic | Activity (Rattus norvegicus [6]): inactive | Activity (Rattus norvegicus [7]): Non-toxic | Activity (Rattus norvegicus [8]): Non-toxic | Activity (Rattus norvegicus [9]): Non-toxic | Activity (Rattus norvegicus [10]): Active
